# Residues, ends and D or L forms follow the SMILES beside them.
# Tested on: Rattus norvegicus
# Test: Cardioprotective activity in Sprague-Dawley rat model of myocardial ischemia-reperfusion injury assessed as reduction in MI/AR ratio at 1 to 10 mg/kg, iv bolus administered 15 mins prior to 30 mins LCX ligation by TTC staining-based fluorescence microscopy relative to placebo control
# Assay type: functional, Myocardium
# Design: scale not given: the % may be the effect or the level left
# Conditions: dose mg/kg 1-10
# Procedure, shortened: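 Anaesthetised animals underwent thoracotomy and pericardotomy, then LCX coronary ligation for 30 min followed by reperfusion. Agent was given in isotonic saline (pH-neutralised with NaOH, 285 mOsm), 1 mL/kg, before ligation. Fluorescent microspheres injected into the LV cavity during ischemia marked the area at risk. Hearts were excised after 24 h and cut into five 2 mm slices stained with 1% TTC. The MI/AR ratio was compared with placebo by Student's t-test.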
row,Molecule,Activity
1,O=C(CCCC[C@@H]1CCSS1)NCCS(=O)(=O)O,45%
2,O=C(CCCC[C@@H]1CCSS1)NC(CF)C(=O)O (some centres undefined),10%
3,C[C@H](NC(=O)CCCC[C@@H]1CCSS1)C(=O)N[C@@H](CCC(=O)O)C(=O)O,24%
4,O=C(CCCC[C@@H]1CCSS1)NCCOP(=O)(O)O,47%
5,O=C(CCCC[C@@H]1CCSS1)NCCOS(=O)(=O)O,30%
6,O=C(CCCC[C@@H]1CCSS1)N[C@@H](Cc1ccc(C(=O)O)cc1)C(=O)O,26%
7,O=C(CCCC[C@@H]1CCSS1)Nc1ccc(C(=O)O)cc1,22%
8,O=C(CCCC[C@@H]1CCSS1)N[C@@H](Cc1ccc(O)cc1)C(=O)O,29%
9,O=C(O)CNC(=O)[C@H](CC(=O)O)NC(=O)CCCC[C@@H]1CCSS1,28%
10,CC(=O)N[C@@H](CCC(=O)O)C(=O)N[C@@H](C)C(=O)N[C@@H](CCC(=O)O)C(=O)N[C@@H](C)C(=O)O (Ac-EAEA-OH),23%
11,O=C(CCCC[C@@H]1CCSS1)N[C@@H](CS(=O)(=O)O)C(=O)O,30%
12,O=C(CCCC[C@@H]1CCSS1)Nc1cccc(S(=O)(=O)O)c1,33%
13,O=C(O)CCNC(=O)CCCC[C@@H]1CCSS1,39%
14,C[C@H](NC(=O)[C@H](Cc1ccc(O)cc1)NC(=O)CCCC[C@@H]1CCSS1)C(=O)O,31%
15,O=C(CCCC[C@@H]1CCSS1)NCCP(=O)(O)O,53%
16,O=C(O)CCCC[C@@H]1CCSS1 [THIOCTIC ACID],19%
17,CC(=O)N[C@@H](CCC(=O)O)C(=O)N[C@@H](C)C(=O)O (Ac-Glu-Ala-OH),23%
18,O=C(CCCC[C@@H]1CCSS1)Nc1ccc(S(=O)(=O)O)cc1,44%
19,NC(=O)CC[C@H](NC(=O)CCCC[C@@H]1CCSS1)C(=O)NCC(=O)O,17%
20,O=C(O)CC[C@H](NC(=O)CCCC[C@@H]1CCSS1)C(=O)NCCS(=O)(=O)O,33%
21,O=C(O)CN(CC(=O)O)C(=O)CCCC[C@@H]1CCSS1,21%
22,C[C@H](NC(=O)[C@H](CCC(=O)O)NC(=O)CCCC[C@@H]1CCSS1)C(=O)O [CMX-2043],31%
23,Ac-EAEAEGA-OH,17%
24,O=C(O)CC[C@H](NC(=O)CCCC[C@@H]1CCSS1)C(=O)O,33%

# — ChEMBL document CHEMBL3098075, “Lipoic acid analogs with enhanced pharmacological activity” (2014)
